The source of these data is PubChem BioAssay.

The source made the active and inactive calls.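 How the source made its calls, unless noted: active means a full or partial loss of lipid-probe fluorescence in the fish gall bladder, intestine or both, judged by eye; inactive means no fluorescence loss, or compound toxic to the fish.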

Experiment [1] in a line: inhibitors of TNFa-induced NFkB p65 translocation, primary screen, imaging, HUVEC, MLSMR starter and 10KST1 sets (AID 438;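 active means inhibition above 20% together with a positive visual image hit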;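 further: compound added about 3h40 before a 20 min TNFalpha stimulation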;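 on inhibition: signal is the nuclear over cytoplasmic p65 intensity ratio per well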). Conditions: HUVEC TNFa-induced p65 nuclear translocation; cell count: measured here: nuclei count (cytotoxicity indicator), at 2.08 µM; inhibition: at 2 µM, stronger effect = higher value, 0% TNFa-plus-vehicle, 100% no-TNFa wells.
A short description of experiment [2]: endothelial E-selectin expression blockers – imaging, HUVEC, immunofluorescence, MLSMR starter and 10KST1 sets, primary screen (AID 487;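 active means visually confirmed hit in the image check and inhibition above 20%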;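 on inhibition: signal is fraction of cell area covered by stained E-selectin grains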;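 on nuclei count: 100% = median nuclei count of all wells on the same plate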). Conditions: HUVEC TNFalpha-induced E-selectin immunofluorescence imaging, at 2 µM; inhibition: stronger effect = higher value; nuclei count: measured here: cell number, toxicity.
A short description of experiment [3]: Primary imaging screen for DUSP6 inhibitors that restore phospho-Erk in transfected HeLa cells, chemical complementation (AID 609;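 active means compounds giving at least 50% inhibition in the cell-based MKP-3 phosphatase rescue imaging test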;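 on inhibition: phospho-Erk level distribution per well compared with pooled transfected vehicle control wells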). Conditions: HeLa MKP-3 transfected, phospho-Erk imaging KS statistic, at 10 µM, cells stimulated with TPA for 15 min.
The target in experiment [4] is Dual specificity protein phosphatase 6 (Homo sapiens) (UniProt Q16828). The description is as above. Conditions: HeLa MKP-3 transfected, phospho-Erk imaging KS statistic; at 10 µM; stronger effect = higher value; cells stimulated with TPA for 15 min.
Dual specificity protein phosphatase 6 (Homo sapiens), sequence (Q16828 whole entry, looked up): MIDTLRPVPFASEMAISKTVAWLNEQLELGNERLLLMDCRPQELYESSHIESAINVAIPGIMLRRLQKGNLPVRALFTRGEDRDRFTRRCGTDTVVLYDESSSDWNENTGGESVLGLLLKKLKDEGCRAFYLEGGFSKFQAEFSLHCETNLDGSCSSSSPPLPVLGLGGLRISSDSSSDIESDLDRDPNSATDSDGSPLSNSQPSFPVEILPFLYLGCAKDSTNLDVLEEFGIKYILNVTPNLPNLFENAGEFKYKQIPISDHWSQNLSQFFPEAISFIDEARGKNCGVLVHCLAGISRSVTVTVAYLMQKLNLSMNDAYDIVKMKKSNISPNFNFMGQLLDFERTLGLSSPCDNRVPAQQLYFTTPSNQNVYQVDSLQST
Experiment [5] deals with Voltage-gated potassium channel subunit beta-2 (Rattus norvegicus) (UniProt P62483). In words: inhibitors of rat Kvbeta2 reductase activity – biochemical, NADPH fluorescence, primary screen (AID 622;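 active means fluorescence slope higher than the sample average by over 3 SD, cut at about -0.22 in these data, passing the limit was not always enough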;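 further: slope of raw intensity against log time taken from 70 to 1610 s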). Conditions: recombinant KvBeta, 4-cyanobenzaldehyde reduction, at 10 µM, stronger effect = higher value.
Voltage-gated potassium channel subunit beta-2 (Rattus norvegicus), sequence (P62483 whole entry, looked up): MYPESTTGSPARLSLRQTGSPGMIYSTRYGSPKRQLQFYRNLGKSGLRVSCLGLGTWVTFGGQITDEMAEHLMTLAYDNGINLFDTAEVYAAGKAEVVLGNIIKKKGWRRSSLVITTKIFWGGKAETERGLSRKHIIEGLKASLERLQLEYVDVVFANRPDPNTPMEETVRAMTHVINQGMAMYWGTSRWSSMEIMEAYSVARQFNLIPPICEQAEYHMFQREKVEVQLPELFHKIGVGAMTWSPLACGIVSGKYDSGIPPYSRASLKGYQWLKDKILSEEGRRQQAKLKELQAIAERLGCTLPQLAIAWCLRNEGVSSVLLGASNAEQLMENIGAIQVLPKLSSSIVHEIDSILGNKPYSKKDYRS
The target is the same in experiment [6]. Nature of the experiment: enhancers of rat Kvbeta2 NADPH turnover – biochemical, NADPH fluorescence, primary screen (AID 623;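 active means NADPH fluorescence slope more negative than the mean of all samples by about 3 SD, 99.7% confidence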;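 further: fluorescence intensity change per second fitted from 20 to 320 s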). The conditions noted are these: Recombinant KvBeta, NADPH fluorescence decrease slope, 10 min; at 10 µM; stronger effect = lower value.
The target in experiment [7] is Alpha-2C adrenergic receptor (Homo sapiens) (UniProt P18825). In words: compounds altering alpha2C-coupled GIRK flux – cell-based, HEK293 alpha2C/GIRK1/2, thallium flux, primary screen (AID 624;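 active means fluorescence slope after compound addition differing from the mean of all screened samples at 99.7% confidence, in either direction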;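 further: slope of fluorescence ratio to pre-addition baseline per second over 15 to 24 s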). The conditions noted are these: thallium flux BTC fluorescence, at 10 µM, actives lie on both sides.
Alpha-2C adrenergic receptor (Homo sapiens), sequence (P18825 whole entry, looked up): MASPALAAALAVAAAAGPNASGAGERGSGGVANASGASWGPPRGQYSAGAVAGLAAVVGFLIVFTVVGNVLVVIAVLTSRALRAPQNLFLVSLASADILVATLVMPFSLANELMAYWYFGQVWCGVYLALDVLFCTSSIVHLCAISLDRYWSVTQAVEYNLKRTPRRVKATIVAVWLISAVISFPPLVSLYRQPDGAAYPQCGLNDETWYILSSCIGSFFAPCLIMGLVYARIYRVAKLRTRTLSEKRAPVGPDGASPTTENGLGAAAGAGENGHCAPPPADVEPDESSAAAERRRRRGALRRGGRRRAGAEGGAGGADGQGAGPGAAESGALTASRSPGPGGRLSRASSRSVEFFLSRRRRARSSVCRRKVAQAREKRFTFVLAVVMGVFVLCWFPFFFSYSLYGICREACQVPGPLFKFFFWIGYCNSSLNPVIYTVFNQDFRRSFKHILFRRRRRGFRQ
Experiment [8] can be described thus: inhibitors of larval lipid processing in zebrafish, primary screen, whole organism, PED6 fluorescence, gall bladder and intestine (AID 686).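 Further: larvae 5 to 7 days old with five fish per well; signal comes from phospholipase A2 cleavage of quenched PED6 carried via bile; overnight exposure to compound and PED6 before scoring.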 The conditions noted are these: Zebrafish larvae PED6 lipid processing, fluorescence scoring; screened at 20 µM (by protocol). An outline of the steps:
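system = live zebrafish larvae aged 5-7 days, whole organism | probe or stimulus = ingested quenched lipid PED6 at 100 nM | doses = 20 µM single dose | timing = overnight exposure | detection = fluorescence microscopy with visual scoring of gall bladder and intestine | read-out = visual per-well fluorescence inhibition score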

A short description of experiment [9]: loss of swimming-algae plug formation – whole organism, Chlamydomonas reinhardtii, WT vs cilia-less mutant, absorbance, 96-well, primary screen (AID 463189;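 active means inhibition at or above 50% relative to wild type and mutant plate controls; inactive means inhibition below 50%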;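 further: 0% = wild type cc124 cells in DMSO and 100% = ciliumless bld1 mutant cells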). Conditions: Chlamydomonas reinhardtii gravitaxis, OD600 absorbance, 2 days; at 10 µM; stronger effect = higher value.
Setting [10] is: measured here: cell density z-score.
[11] abbreviates: measured here: nuclear c-Myc green intensity z-score.
The mark [12] stands for this setting: measured here: nuclear pErk red intensity z-score, stronger effect = higher value.

As to `[N-]=[N+]=CC(=O)c1ccnc(C(=O)C=[N+]=[N-])c1`, the cell count in experiment [1] came out at 544. Besides, the inhibition in [1] is -10.2% (inactive); in [2], -164% (inactive); in experiment [4], 21.8% (inactive); in experiment [9], 3.22% (inactive). In [2], this compound yielded a nuclei count of 136%. Further, the figures for the z-score in experiment [3] (setting [10]), in experiment [3] (setting [11]) and in experiment [3] (setting [12]) were 1.23, -1.66 and -0.478, respectively. Moreover, in experiment [5], the fluorescence slope is -0.54 (inactive). In addition, the NADPH fluorescence slope in [6] is -6.3e-05 (inactive). The slope in [7] was 0.00557 (inactive). Besides, in [8], the compound was classed as inactive.
Turning to `CCOc1cccc(-c2nnc3sc(COc4ccccc4)nn23)c1`, the cell count in experiment [1] turned out to be 537. The inhibition is -7.5% (inactive) in experiment [1], 40.9% (inactive) in [2], -4.27% (inactive) in [4] and 17.6% (inactive) in [9]. For the same compound, the nuclei count in experiment [2] came to 91.9%. Besides, the figures for the z-score in experiment [3] (setting [10]), in experiment [3] (setting [11]) and in experiment [3] (setting [12]) were 1.73, -0.94 and -0.568, respectively. Besides, the fluorescence slope in [5] was -0.433 (inactive). Besides, in [6], the NADPH fluorescence slope is -9.6e-05 (inactive). In addition, the slope in experiment [7] was 0.00533 (inactive). In addition, the call in [8] was inactive.
In the case of `COc1ccc(-c2nnc3sc(COc4ccccc4)nn23)cc1`, the cell count in experiment [1] was 645. For the same compound, the inhibition in experiment [1] is -8.4% (inactive); in experiment [2] it was -95.8% (inactive); in experiment [4] it was 4.72% (inactive); in experiment [9], 150% (active). The same compound gave a nuclei count in experiment [2] of 154%. For the same compound, the z-score in experiment [3] (setting [10]) was -0.369; in experiment [3] (setting [11]), -0.469; in experiment [3] (setting [12]), -1.07. Also, the fluorescence slope in experiment [5] is -0.445 (inactive). In addition, in [6], the NADPH fluorescence slope is -0.000151 (inactive). Further, the slope in experiment [7] is 0.00767 (inactive). For the same compound, the outcome in experiment [8] was inactive.
Regarding `CC(=O)C1=C(O)C(=O)N(Cc2cccnc2)C1c1ccccc1Cl` (centres undefined), in [1], the cell count was found to be 645. For the same compound, the inhibition in experiment [1] was -3.5% (inactive); in experiment [2], -41.7% (inactive); in [4], 31.1% (inactive); in experiment [9], 10.6% (inactive). The nuclei count in [2] was found to be 140%. Also, the z-score is 1.32 in experiment [3] (setting [10]), -1.67 in [3] (setting [11]) and -1.62 in experiment [3] (setting [12]). In addition, the fluorescence slope in experiment [5] was -0.49 (inactive). In experiment [6], the NADPH fluorescence slope is -0.000254 (inactive). In addition, the slope in experiment [7] was 0.00582 (inactive). The outcome in experiment [8] was inactive.
As to `COc1ccc(/C(O)=C2/C(=O)C(=O)N(CCN3CCOCC3)C2c2ccccn2)cc1` (centres undefined), in experiment [1], the cell count came to 316. The inhibition in experiment [1] was -13.6% (inactive); in experiment [2], 25.6% (inactive); in experiment [4], -7.79% (inactive); in experiment [9], 25.9% (inactive). Also, the nuclei count in [2] is 75.8%. Moreover, the figures for the z-score in [3] (setting [10]), in experiment [3] (setting [11]) and in experiment [3] (setting [12]) were -1.25, 0.879 and 1.18, respectively. Further, the fluorescence slope in [5] is -0.44 (inactive). In addition, in experiment [6], the NADPH fluorescence slope was -1.3e-05 (inactive). Besides, the slope in experiment [7] was 0.00633 (inactive). In addition, in [8], the compound was classed as inactive.
For the compound `COC(=O)c1cc(OC)c(OC)cc1N`, in experiment [1], the cell count was found to be 358. For the same compound, the inhibition is -11.5% (inactive) in experiment [1], 9.3% (inactive) in experiment [2], -12.3% (inactive) in experiment [4] and -2.54% (inactive) in experiment [9]. This compound also showed a nuclei count in experiment [2] of 135%. The values for the z-score in [3] (setting [10]), in [3] (setting [11]) and in [3] (setting [12]) were 0.282, 0.254 and 0.0446, respectively. Besides, in [5], the fluorescence slope was -0.385 (inactive). The NADPH fluorescence slope in experiment [6] is -0.000132 (inactive). In addition, the slope in experiment [7] was 0.00592 (inactive). For the same compound, in experiment [8], the compound was classed as inactive.
For `CC(C(=O)N1CCCCC1)N1C(=O)c2ccccc2C1=O` (centres undefined), in [1], the cell count was determined as 352. Moreover, the inhibition in experiment [1] was -17.2% (inactive); in [2], -54% (inactive); in experiment [4] it was 17.5% (inactive); in experiment [9], 10.7% (inactive). In experiment [2], this compound gave a nuclei count of 122%. Moreover, the z-score was 2.3 in experiment [3] (setting [10]), -0.711 in [3] (setting [11]) and -0.781 in experiment [3] (setting [12]). In [5], the fluorescence slope was -0.452 (inactive). In addition, the NADPH fluorescence slope in experiment [6] is -0.000116 (inactive). Also, the slope in experiment [7] is 0.00537 (inactive). Further, the compound was called inactive in experiment [8].
As for `CC1(C)CC(=O)C2=C(C1)N(Cc1ccco1)C(=O)C2(NC(=O)c1cccnc1)C(F)(F)F` (centres undefined), in experiment [1], the cell count turned out to be 499. Also, the inhibition in experiment [1] was -8.6% (inactive); in experiment [2], -131% (inactive); in experiment [4] it was 3.5% (inactive); in experiment [9], 0.823% (inactive). The compound also displayed a nuclei count in experiment [2] of 136%. Moreover, the z-score is -1.48 in [3] (setting [10]), -1.13 in [3] (setting [11]) and 0.615 in experiment [3] (setting [12]). Besides, the fluorescence slope in experiment [5] was -0.492 (inactive). Besides, the NADPH fluorescence slope in [6] was -6.7e-05 (inactive). In [7], the slope was 0.00643 (inactive). The result in [8] was inactive.
As to `CC1CCc2cc(F)cc3c(O)c(C(=O)NCc4ccco4)c(=O)n1c23` (centres undefined), the cell count in experiment [1] came out at 531. Moreover, the inhibition in [1] was -4.5% (inactive); in [2] it was -39.2% (inactive); in [4], 5.26% (inactive); in experiment [9] it was 6.44% (inactive). Further, in experiment [2], the nuclei count was found to be 138%. Further, the z-score in [3] (setting [10]) is -0.138; in experiment [3] (setting [11]), 1.87; in experiment [3] (setting [12]) it was -4.17. In [5], the fluorescence slope was -0.329 (inactive). Besides, in experiment [6], the NADPH fluorescence slope was 4e-05 (inactive). In [7], the slope is 0.00603 (inactive). Besides, the compound was classed as inactive in [8].
As to `S=c1[nH]nc(-c2ccccc2)n1Cc1ccccc1`, the cell count in [1] was found to be 506. In addition, the inhibition in [1] is 0% (inactive); in [2], -83.3% (inactive); in experiment [4], 7.48% (inactive); in experiment [9], -5.83% (inactive). In experiment [2], this compound registered a nuclei count of 170%. Besides, the z-score is 0.046 in [3] (setting [10]), 1.63 in [3] (setting [11]) and -0.862 in experiment [3] (setting [12]). For the same compound, the fluorescence slope in [5] is -0.391 (inactive). Also, the NADPH fluorescence slope in experiment [6] was -9.1e-05 (inactive). The slope in experiment [7] was 0.00591 (inactive). Besides, in experiment [8], the outcome was inactive.
Regarding `COCCCNC(=O)c1c(N)n(/N=C/c2cccs2)c2nc3ccccc3nc12`, the cell count in experiment [1] turned out to be 342. The inhibition was -11.1% (inactive) in experiment [1], 4.6% (inactive) in experiment [2], 17.4% (inactive) in [4] and 24.1% (inactive) in experiment [9]. The nuclei count in experiment [2] is 125%. Also, the z-score in experiment [3] (setting [10]) is 0.439; in experiment [3] (setting [11]), -0.623; in experiment [3] (setting [12]), -0.0865. In addition, the fluorescence slope in [5] was -0.266 (inactive). Besides, the NADPH fluorescence slope in experiment [6] was -5.1e-05 (inactive). Also, the slope in experiment [7] is 0.00731 (inactive). In addition, in [8], the result was inactive.
Regarding `CC1CN(C2CCN(S(=O)(=O)Cc3ccccc3)CC2)CC(C)O1` (centres undefined), the cell count in [1] amounted to 355. The inhibition is -15.2% (inactive) in experiment [1], -254% (inactive) in experiment [2], 5.57% (inactive) in [4] and 32.6% (inactive) in experiment [9]. The same compound yielded a nuclei count in [2] of 179%. Further, the z-score is 0.356 in experiment [3] (setting [10]), 0.313 in experiment [3] (setting [11]) and 0.176 in [3] (setting [12]). Also, the fluorescence slope in [5] is -0.391 (inactive). The NADPH fluorescence slope in experiment [6] was -1.6e-05 (inactive). Further, the slope in experiment [7] was 0.00538 (inactive). Besides, the outcome in experiment [8] was inactive.
Consider `CCOC(=O)C(C#N)C(Cc1ccccc1)c1ccco1` (centres undefined), for which, in experiment [1], the cell count is 590. The inhibition in [1] is -3% (inactive); in experiment [2] it was -70.2% (inactive); in experiment [4], 2.46% (inactive); in experiment [9], 6.44% (inactive). The compound further displayed a nuclei count in [2] of 166%. For the same compound, the z-score in [3] (setting [10]) is 1.19; in experiment [3] (setting [11]), -0.726; in experiment [3] (setting [12]) it was -0.042. The fluorescence slope in experiment [5] was -0.488 (inactive). The NADPH fluorescence slope in [6] is -0.000162 (inactive). The slope in experiment [7] is 0.00534 (inactive). Also, the outcome in [8] was inactive.
